Holding throughout (type): functional
Experiment [1] concerns Radical scavenging activity. Description: Antioxidant activity assessed as DPPH free radical scavenging activity at 100 uM after 30 mins. Put shortly: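 Sample brought to 1 mL with MeOH and mixed with 3 mL fresh 0.1 mM DPPH. Kept 30 min in the dark, then absorbance read at 517 nm. A DPPH control without sample was included. Scavenging (%) = [(Abs control − Abs sample)/Abs control] × 100.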
A general note: Loss of DPPH colour is used to gauge radical scavenging.

The test system of experiment [2] is Escherichia coli. Description: Antibacterial activity against Escherichia coli ATCC 25922 at 0.25 mg/mL after 24 hrs by agar-well diffusion method. The following applies: ATCC 25922, 24 h, read-out: IZ. Put shortly: (§1)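 Well diffusion on Mueller-Hinton agar seeded with 24 h old cultures. Test compounds dissolved in DMSO at 1, 0.5 and 0.25 mg/mL. 6 mm wells were punched with a sterile cork borer, test solutions added, and plates incubated 24 h at 37 °C.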
On the technique in general: A growth-free zone around the sample is the usual read-out of agar diffusion tests.

The subject of experiment [3] is Pseudomonas aeruginosa. Description: Antibacterial activity against Pseudomonas aeruginosa ATCC 27853 at 0.5 mg/mL after 24 hrs by agar-well diffusion method. The following applies: ATCC 27853, 24 h, read-out: IZ. In short, it runs like this:
as §1

Experiment [4] in a line: Antifungal activity against Chrysosporium keratinophilum MTCC 2827 at 1 mg/mL after 72 hrs by agar-well diffusion method. In short, it runs like this: (§2)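 Fungal spore suspensions made in normal saline were spread onto agar adjusted to pH 5.7, then dried 1 h at 37 °C. Wells were cut and loaded with test compounds in DMSO at different concentrations, with a DMSO control. Plates run in triplicate at 25 °C for 72 h. Read-out was inhibition zone diameter.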

Experiment [5] relates to Pseudomonas aeruginosa. Nature of the experiment: Antibacterial activity against Pseudomonas aeruginosa ATCC 27853 at 0.25 mg/mL after 24 hrs by agar-well diffusion method. The following applies: ATCC 27853, 24 h, read-out: IZ. In short, it runs like this: as §1
The test system of experiment [6] is Staphylococcus aureus. Description: Antibacterial activity against Staphylococcus aureus ATCC 25923 at 1 mg/mL after 24 hrs by agar-well diffusion method. The conditions noted are these: ATCC 25923, 24 h, read-out: IZ. Put shortly:
as §1

Experiment [7] is described as follows: Antifungal activity against Chrysosporium keratinophilum MTCC 2827 at 0.25 mg/mL after 72 hrs by agar-well diffusion method. Put shortly:
as §2

Experiment [8] deals with Aspergillus flavus. Nature of the experiment: Antifungal activity against Aspergillus flavus MTCC 3306 at 0.5 mg/mL after 72 hrs by agar-well diffusion method. The following applies: MTCC 3306, 72 h, read-out: DIZ. Put shortly:
as §2

Experiment [9] has as its system Aspergillus flavus. Nature of the experiment: Antifungal activity against Aspergillus flavus MTCC 3306 at 0.25 mg/mL after 72 hrs by agar-well diffusion method. The conditions noted are these: MTCC 3306, 72 h, read-out: DIZ. In short, it runs like this: as §2
Experiment [10] has as its system Escherichia coli. Nature of the experiment: Antibacterial activity against Escherichia coli ATCC 25922 at 0.5 mg/mL after 24 hrs by agar-well diffusion method. The following applies: ATCC 25922, 24 h, read-out: IZ. Put shortly:
as §1

The test system of experiment [11] is Candida albicans. Nature of the experiment: Antifungal activity against Candida albicans MTCC 3017 at 1 mg/mL after 72 hrs by agar-well diffusion method. The following applies: MTCC 3017, 72 h, read-out: DIZ. In short, it runs like this:
as §2

For experiment [12], the system named is Candida albicans. Nature of the experiment: Antifungal activity against Candida albicans MTCC 3017 at 0.5 mg/mL after 72 hrs by agar-well diffusion method. The following applies: MTCC 3017, 72 h, read-out: DIZ. In short, it runs like this:
as §2

Experiment [13] has as its system Aspergillus flavus. Nature of the experiment: Antifungal activity against Aspergillus flavus MTCC 3306 at 1 mg/mL after 72 hrs by agar-well diffusion method. The conditions noted are these: MTCC 3306, 72 h, read-out: DIZ. Put shortly: as §2
In experiment [14] the test system is Staphylococcus aureus. Description: Antibacterial activity against Staphylococcus aureus ATCC 25923 at 0.5 mg/mL after 24 hrs by agar-well diffusion method. The following applies: ATCC 25923, 24 h, read-out: IZ. In short, it runs like this: as §1
Experiment [15] can be described thus: Antifungal activity against Chrysosporium keratinophilum MTCC 2827 at 0.5 mg/mL after 72 hrs by agar-well diffusion method. In short, it runs like this: as §2
Experiment [16] has as its system Escherichia coli. Description: Antibacterial activity against Escherichia coli ATCC 25922 at 1 mg/mL after 24 hrs by agar-well diffusion method. The following applies: ATCC 25922, 24 h, read-out: IZ. Put shortly: as §1
Experiment [17] deals with Staphylococcus aureus. Nature of the experiment: Antibacterial activity against Staphylococcus aureus ATCC 25923 at 0.25 mg/mL after 24 hrs by agar-well diffusion method. The following applies: ATCC 25923, 24 h, read-out: IZ. Put shortly:
as §1

The subject of experiment [18] is Candida albicans. Nature of the experiment: Antifungal activity against Candida albicans MTCC 3017 at 0.25 mg/mL after 72 hrs by agar-well diffusion method. The following applies: MTCC 3017, 72 h, read-out: DIZ. Put shortly:
as §2

Experiment [19] relates to Pseudomonas aeruginosa. Nature of the experiment: Antibacterial activity against Pseudomonas aeruginosa ATCC 27853 at 1 mg/mL after 24 hrs by agar-well diffusion method. The conditions noted are these: ATCC 27853, 24 h, read-out: IZ. In short, it runs like this:
as §1

Regarding `Cc1cc(C(C)(C)C)c(O)c(C(C)(C)C)c1`, in [1], the Activity was 72.4%.

For the compound `CCOC(=O)C1=C(C)NC(C)=C(C(=O)OCC)C1c1c[nH]nc1-c1ccc(OC)cc1`, the zone of inhibition at 250 µg/mL turned out to be 5 mm in experiment [2]; 5 mm in experiment [5]; 0 mm in [9]; 6 mm in experiment [17]; 2 mm in experiment [18]. Further, in experiment [1], the Activity was determined as 30.3%. For the same compound, the zone of inhibition at 500 µg/mL stood at 7 mm in experiment [3]; 1 mm in [8]; 8 mm in [10]; 1 mm in experiment [12]; 8 mm in [14]. Further, the inhibition zone (IZ) in experiment [4] stood at 3 mm; in experiment [7] it was 0 mm; in experiment [15], 2 mm. The zone of inhibition at 1000 µg/mL in [6] was found to be 13 mm; in [11], 3 mm; in [13] it was 2 mm; in experiment [16] it was 12 mm; in [19], 10 mm.

Consider `COC(=O)C1=C(C)NC(C)=C(C(=O)OC)C1c1c[nH]nc1-c1ccc(OC)cc1`, for which the zone of inhibition at 250 µg/mL came to 2 mm in experiment [2]; 2 mm in [5]; 0 mm in experiment [9]; 2 mm in experiment [17]; 0 mm in [18]. For the same compound, the Activity in experiment [1] was determined as 30.2%. Moreover, the zone of inhibition at 500 µg/mL turned out to be 4 mm in experiment [3]; 0 mm in [8]; 4 mm in experiment [10]; 0 mm in [12]; 4 mm in experiment [14]. The inhibition zone (IZ) in [4], in experiment [7] and in experiment [15] was 0 mm each time. For the same compound, the zone of inhibition at 1000 µg/mL in [6] came out at 6 mm; in [11] it was 0 mm; in experiment [13], 0 mm; in [16] it was 7 mm; in experiment [19] it was 7 mm.

Turning to `COC(=O)C1=C(C)NC(C)=C(C(=O)OC)C1c1c[nH]nc1-c1ccc(-c2ccccc2)cc1`, the zone of inhibition at 250 µg/mL in experiment [2] was 8 mm; in [5], 7 mm; in [9], 2 mm; in [17], 5 mm; in experiment [18], 0 mm. The Activity in [1] was 25.3%. In addition, the zone of inhibition at 500 µg/mL in experiment [3] is 8 mm; in [8] it was 4 mm; in [10], 10 mm; in experiment [12], 0 mm; in [14], 7 mm. The results for the inhibition zone (IZ) in [4], in experiment [7] and in experiment [15] were 3 mm, 0 mm and 2 mm, respectively. Moreover, the zone of inhibition at 1000 µg/mL in [6] amounted to 9 mm; in experiment [11], 0 mm; in experiment [13], 5 mm; in experiment [16], 13 mm; in experiment [19] it was 10 mm.

For the compound `OC(Cn1cncn1)(Cn1cncn1)c1ccc(F)cc1F` [FLUCONAZOLE], the figures for the inhibition zone (IZ) in experiment [4], in experiment [7] and in [15] were 17 mm, 14 mm and 15 mm, respectively. For the same compound, the zone of inhibition at 500 µg/mL in experiment [8] was 11 mm; in experiment [12], 21 mm. Moreover, the zone of inhibition at 250 µg/mL is 10 mm in [9] and 20 mm in [18]. In addition, the results for the zone of inhibition at 1000 µg/mL in experiment [11] and in [13] were 22 mm and 13 mm, respectively.

On to `CN[C@@H]1[C@H](O[C@H]2[C@H](O[C@H]3[C@H](O)[C@@H](O)[C@H](N=C(N)N)[C@@H](O)[C@@H]3N=C(N)N)O[C@@H](C)[C@]2(O)C=O)O[C@@H](CO)[C@H](O)[C@H]1O` [STREPTOMYCIN], for which the zone of inhibition at 250 µg/mL in experiment [2] was 8 mm; in [5], 11 mm; in experiment [17], 9 mm. Moreover, the zone of inhibition at 500 µg/mL in experiment [3] came out at 13 mm; in experiment [10], 10 mm; in experiment [14], 10 mm. Moreover, the figures for the zone of inhibition at 1000 µg/mL in experiment [6], in experiment [16] and in experiment [19] were 15 mm, 16 mm and 16 mm, respectively.

For the compound `COC(=O)C1=C(C)NC(C)=C(C(=O)OC)C1c1c[nH]nc1-c1cc(Cl)sc1Cl`, the zone of inhibition at 250 µg/mL in experiment [2] was found to be 5 mm; in experiment [5], 1 mm; in [9], 0 mm; in [17] it was 4 mm; in experiment [18] it was 0 mm. For the same compound, the Activity in experiment [1] came to 30.3%. Moreover, the zone of inhibition at 500 µg/mL in experiment [3] was found to be 3 mm; in experiment [8], 2 mm; in [10], 7 mm; in experiment [12] it was 2 mm; in experiment [14], 8 mm. Also, the inhibition zone (IZ) was found to be 4 mm in [4], 1 mm in experiment [7] and 2 mm in [15]. For the same compound, the zone of inhibition at 1000 µg/mL in [6] stood at 10 mm; in experiment [11] it was 3 mm; in [13] it was 3 mm; in [16], 10 mm; in [19], 7 mm.

On to `COC(=O)C1=C(C)NC(C)=C(C(=O)OC)C1c1c[nH]nc1-c1ccc(SC)cc1`, for which the zone of inhibition at 250 µg/mL worked out at 1 mm in experiment [2]; 3 mm in experiment [5]; 0 mm in experiment [9]; 2 mm in [17]; 0 mm in experiment [18]. Moreover, the Activity in experiment [1] was found to be 32.2%. Further, the zone of inhibition at 500 µg/mL is 4 mm in [3]; 0 mm in experiment [8]; 2 mm in experiment [10]; 0 mm in experiment [12]; 3 mm in [14]. The inhibition zone (IZ) in experiment [4], in [7] and in experiment [15] was 0 mm throughout. Besides, the zone of inhibition at 1000 µg/mL in [6] is 6 mm; in experiment [11], 0 mm; in experiment [13] it was 0 mm; in [16] it was 4 mm; in experiment [19], 6 mm.

As to `CCOC(=O)C1=C(C)NC(C)=C(C(=O)OCC)C1c1c[nH]nc1-c1cc(Cl)sc1Cl`, the zone of inhibition at 250 µg/mL in experiment [2] was found to be 8 mm; in experiment [5], 10 mm; in experiment [9], 3 mm; in [17], 8 mm; in experiment [18], 2 mm. In addition, the Activity in experiment [1] is 32%. The zone of inhibition at 500 µg/mL was 12 mm in experiment [3]; 3 mm in experiment [8]; 10 mm in [10]; 2 mm in experiment [12]; 9 mm in experiment [14]. For the same compound, the inhibition zone (IZ) amounted to 5 mm in [4], 2 mm in [7] and 2 mm in experiment [15]. Besides, the zone of inhibition at 1000 µg/mL in experiment [6] was determined as 13 mm; in experiment [11] it was 5 mm; in experiment [13] it was 4 mm; in experiment [16], 16 mm; in [19], 15 mm.

These data come from ChEMBL document CHEMBL1909541, “Hantzsch reaction: synthesis and characterization of some new 1,4-dihydropyridine derivatives as potent antimicrobial and antioxidant agents” (Eur J Med Chem, 2011).
